Reference: PubChem BioAssay
Inconclusive results are not listed.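 The calls were made as follows, unless noted: active = cell viability at or below a set limit in both duplicate runs, the limit being the all-compound median minus 4 SD (cut at about 23% in these data, passing the limit was not always enough); inconclusive = no clear call, values can overlap the other calls; inactive = the rest.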

Experiments:
[1] = S. cerevisiae growth inhibition in permissive medium (OD615), pilot counter-assay for S. cerevisiae lifespan shortening project, permissive growth control (AID 705;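 active = growth inhibition above 25% in both replicates, a cutoff set 3 SD above the mean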); conditions: OD615, 24 h, at 10 µM, hits give high values
Outline: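 System: S. cerevisiae with engineered DeaD lifespan system / Measured by: absorbance (optical density) at 615 nm / Read-out: reduction in yeast growth (OD615) / Times: 4 h cell pre-growth, 24 h exposure at 30 °C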

[2] = S. cerevisiae growth inhibition in restrictive medium, OD615, pilot screen, restrictive growth control, yeast lifespan reduction project (AID 706;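 active = growth inhibition above a set limit, 3 SD over mean compound inhibition, in both replicates, cut at about 43% in these data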;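 also: modified DeaD lifespan yeast strain shifted to restrictive glucose medium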); conditions: OD615, 48 h, at 10 µM, hits give high values
Outline: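 System: Engineered S. cerevisiae DeaD strain | Buffer or medium: Glucose-based CSMM-D restrictive medium | Schedule: 4 h pre-incubation, 48 h exposure at 30 °C | Technique: Optical density at 615 nm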

[3] = doxorubicin toxicity protection in MRP-1 cells – H69AR cells, CellTiter-Glo, duplicate, MRP-1 activator project, pilot screen (AID 807;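 active = viability increase at or above a cutoff of the median across tested compounds plus 3 SD, cut at about 8.5% in these data, passing the limit was not always enough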;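 also: compound pretreatment 18-22 h then 72 h combined with doxorubicin; 0% = doxorubicin alone and 100% = vehicle without doxorubicin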); conditions: H69AR viability with doxorubicin, CellTiter-Glo luminescence; at 10 µM; hits give high values
[4] = viability of HCT116 without oncogenic beta-catenin – human colon tumor cells, pilot screen (AID 823); conditions: HCT116 beta-catenin knockout viability, CellTiter-Glo, 60 h; at 10 µM; hits give low values;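 also: 0% = wells killed by 20 µM Hyamine and 100% = untreated DMSO cell wells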
[5] = viability of PTEN-null HCT116 cells – cell-based, HCT116 clonal line, CellTiter-Glo, pilot screen (AID 824;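 active = viability at or below 27.92% in each of two runs, the all-compound median minus 4 SD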;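 also: 0% = 20 µM Hyamine control and 100% = vehicle cell control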); conditions: HCT116 PTEN-deleted viability, 60 h, at 10 µM, hits give low values
[6] = RAM pathway blockade in budding yeast – dse1pr::URA3 reporter, 5-FOA selection, pilot screen (AID 869;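 active = inhibition over a set limit, the all-compound mean plus 3 SD, in both replicate runs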;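 also: 0% = DMSO wells with no growth and 100% = 10 µM 1-NA-PP1 with full growth; RAM network block rescues cells from 5-FOA so hits raise OD615 growth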); conditions: S. cerevisiae dse1pr::URA3 5-FOA growth, OD615, 2 d; at 10 µM; hits give high values; strain carries analog-sensitive mutant Cbk1 kinase
[7] = RAM signaling pathway blockade in yeast – S. cerevisiae, Pdr1DBD-CYC8 efflux-inhibited sensitized strain, primary screen (AID 1298;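 active = RAM network inhibition above 8.4% in each of two replicates, 3 SD over the compound average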;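 also: 0% = DMSO untreated cells without growth and 100% = 10 µM 1-NA-PP1 full growth; higher means more yeast growth rescued from 5-FOA killing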); conditions: S. cerevisiae cbk1-as DSE1-URA3 strain, 5-FOA growth OD615, 2 d; at 50 µM; hits give high values

CCOc1cccc(-c2nc(C(N)=O)c3[nH]c(=O)n(-c4cccc(Cl)c4)c3n2)c1O
inactive: growth inhibition [1] -2.52% | growth inhibition [2] -7.1% | viability increase [3] -2.06% | viability [4] 101% | viability [5] 93.1% | inhibition [6] 0.85% | RAM network inhibition [7] 2.67%

CCN1CCN(CC(=O)Nc2cccc(C)c2C)C(=O)C1=O
inactive: growth inhibition [1] -3.54% | growth inhibition [2] -7.93% | viability increase [3] -0.73% | viability [4] 99% | viability [5] 90.9% | inhibition [6] 2.46% | RAM network inhibition [7] 2.6%

COCCNC(=O)CN(c1ccc(C)cc1)S(=O)(=O)c1ccc(SC)cc1
inactive: growth inhibition [1] -10.6% | growth inhibition [2] -12.2% | viability increase [3] -0.9% | viability [4] 96.2% | viability [5] 84.2% | inhibition [6] 0.71% | RAM network inhibition [7] 5.17%

CC(C)N1CCc2c(sc(NC(=O)c3ccc(S(=O)(=O)N4CCOCC4)cc3)c2C(N)=O)C1
inactive: growth inhibition [1] -2.23% | growth inhibition [2] -11.5% | viability increase [3] -3.25% | viability [4] 92.6% | viability [5] 88.7% | inhibition [6] 2.21% | RAM network inhibition [7] 1.28%

COC(=O)C(C)n1cnc2c(nnn2-c2cccc(Cl)c2)c1=O (configuration not stated)
inactive: growth inhibition [1] -6.67% | growth inhibition [2] 1.2% | viability increase [3] 2.08% | viability [4] 110% | viability [5] 99% | inhibition [6] 0.05% | RAM network inhibition [7] 6.76%

O=C(CNS(=O)(=O)c1cccc2nsnc12)NC1CCCCC1
inactive: growth inhibition [1] -8.49% | growth inhibition [2] -16.5% | viability increase [3] -1.47% | viability [4] 96.2% | viability [5] 92.3% | inhibition [6] 1.06% | RAM network inhibition [7] 1.3%

O=c1nc(-c2ccccc2)cn[nH]1
inactive: growth inhibition [1] -4.61% | growth inhibition [2] -4.27% | viability increase [3] -0.11% | viability [4] 101% | viability [5] 105% | inhibition [6] 1.29% | RAM network inhibition [7] 2.6%

CCC(C)NC(=O)CS(=O)Cc1nc(-c2ccccc2C)oc1C (configuration not stated)
inactive: growth inhibition [1] 1.69% | growth inhibition [2] 12.7% | viability increase [3] -2.38% | viability [4] 96.1% | viability [5] 95.2% | inhibition [6] 1.9% | RAM network inhibition [7] 9.39%

CC1Cc2nc(SCC(=O)N3CCOCC3)n(-c3ccccc3)c(=O)c2S1 (configuration not stated)
inactive: growth inhibition [1] -10.7% | growth inhibition [2] -11.7% | viability increase [3] -0.68% | viability [4] 111% | viability [5] 104% | inhibition [6] 0.16% | RAM network inhibition [7] 0.95%

COC(=O)c1ccc2[nH]c(C)cc(=O)c2c1
inactive: growth inhibition [1] -15.1% | growth inhibition [2] -24.1% | viability increase [3] -0.51% | viability [4] 99.8% | viability [5] 90.9% | inhibition [6] 1.61% | RAM network inhibition [7] 4.64%

CC(C)n1c(CCC(=O)O)ccc1-c1ccccc1
inactive: growth inhibition [1] 3.21% | growth inhibition [2] 4.49% | viability increase [3] -0.71% | viability [4] 96% | viability [5] 101% | inhibition [6] 0.285% | RAM network inhibition [7] 1.3%

Cc1ccc(-c2csc(N3CCC(C(N)=O)(N4CCCCC4)CC3)n2)cc1
inactive: growth inhibition [1] 6.21% | growth inhibition [2] -8.75% | viability increase [3] -1.76% | viability [4] 75.5% | viability [5] 75% | inhibition [6] -0.445% | RAM network inhibition [7] 2.58%

CCN(CC)CCCNC(=O)Cn1ncc2c(=O)oc3ccc(C)cc3c21
inactive: growth inhibition [1] -23.9% | growth inhibition [2] -25.6% | viability increase [3] -1.87% | viability [4] 101% | viability [5] 92.3% | inhibition [6] 2.04% | RAM network inhibition [7] 5.92%

CCc1nnc(NC(=O)c2ccc(S(=O)(=O)N3CCOCC3)cc2)s1
inactive: growth inhibition [1] -10.4% | growth inhibition [2] -20.2% | viability increase [3] -1.63% | viability [4] 105% | viability [5] 94.6% | inhibition [6] 1.92% | RAM network inhibition [7] 9.48%

C=CCOc1cccc(C2c3c(oc4ccccc4c3=O)C(=O)N2c2ccccn2)c1 (configuration not stated)
inactive: growth inhibition [1] -8.5% | growth inhibition [2] -8.1% | viability increase [3] -4.17% | viability [4] 79.7% | viability [5] 81.6% | inhibition [6] 2.12% | RAM network inhibition [7] 9.18%

O=C1CCc2cc(S(=O)(=O)NC(C(=O)NCc3cccnc3)c3ccccc3)ccc2N1 (configuration not stated)
inactive: growth inhibition [1] -5.88% | growth inhibition [2] 4.59% | viability increase [3] -2.98% | viability [4] 100% | viability [5] 98.3% | inhibition [6] -0.185% | RAM network inhibition [7] 3.79%

CCOC(=O)c1c(CN(CC)CC)oc2cc(Br)c(O)cc12
inactive: growth inhibition [1] -0.115% | growth inhibition [2] 0.915% | viability increase [3] -3.81% | viability [4] 78.2% | viability [5] 81.6% | inhibition [6] -0.04% | RAM network inhibition [7] 3.43%

COc1ccc(C)cc1NC(=O)c1nnn(CCc2ccccc2)c1N
inactive: growth inhibition [1] -5.25% | growth inhibition [2] -3.95% | viability increase [3] -5.29% | viability [4] 85.8% | viability [5] 81.5% | inhibition [6] 2.73% | RAM network inhibition [7] 3.9%

CCCc1nc2c(o1)CC(CC(C)SCC)CC2=O (configuration not stated)
inactive: growth inhibition [1] -7.34% | growth inhibition [2] -1.98% | viability increase [3] -0.4% | viability [4] 101% | viability [5] 98.8% | inhibition [6] 1.36% | RAM network inhibition [7] 5.75%

COC(=O)C1C(O)=C(C(C)=N)C(=O)CC1(C)C (configuration not stated)
inactive: growth inhibition [1] -3.89% | growth inhibition [2] 2.82% | viability increase [3] -0.83% | viability [4] 98.1% | viability [5] 90.8% | inhibition [6] -0.755% | RAM network inhibition [7] 1.67%

O=C(OCCN1C(=O)c2ccccc2C1=O)c1cccs1
inactive: growth inhibition [1] -5.91% | growth inhibition [2] -1.62% | viability increase [3] -1.54% | viability [4] 104% | viability [5] 100% | inhibition [6] 0.61% | RAM network inhibition [7] 2.97%

CCOc1ccccc1CNS(=O)(=O)c1ccc2c(c1)oc(=O)n2C
inactive: growth inhibition [1] -8.67% | growth inhibition [2] -0.955% | viability increase [3] -1.75% | viability [4] 102% | viability [5] 94% | inhibition [6] -0.575% | RAM network inhibition [7] 1.03%

Cc1nc2cc(C(=O)O)ccc2n1-c1ccccc1
inactive: growth inhibition [1] -11.5% | growth inhibition [2] -0.12% | viability increase [3] -2.1% | viability [4] 109% | viability [5] 94.8% | inhibition [6] 1.99% | RAM network inhibition [7] 1.31%

C=CCn1c(-c2ccco2)n[nH]c1=S
inactive: growth inhibition [1] 2.98% | growth inhibition [2] -4.35% | viability increase [3] -1.3% | viability [4] 110% | viability [5] 97.6% | inhibition [6] 1.58% | RAM network inhibition [7] 2.89%

CCOC(=O)N1CCC(N2C(=O)c3cc(C(=O)NC4CCCCC4)ccc3C2O)CC1 (configuration not stated)
inactive: growth inhibition [1] -2.13% | growth inhibition [2] -0.895% | viability increase [3] -3.03% | viability [4] 94.5% | viability [5] 88.1% | inhibition [6] 0.045% | RAM network inhibition [7] 3.81%

CCOc1ccc2[nH]c(C)c(CN(C)C)c(=O)c2c1
inactive: growth inhibition [1] 1.46% | growth inhibition [2] 9.84% | viability increase [3] -1.41% | viability [4] 99.4% | viability [5] 95.1% | inhibition [6] -0.27% | RAM network inhibition [7] 4.03%

CCOc1ccc(OCC)c(NS(=O)(=O)c2cccc3nsnc23)c1
inactive: growth inhibition [1] -13.8% | growth inhibition [2] -21.1% | viability increase [3] -2.5% | viability [4] 88.8% | viability [5] 98% | inhibition [6] 2.63% | RAM network inhibition [7] 3.41%

COC(=O)c1c(S(N)(=O)=O)c2ccccc2n1C
inactive: growth inhibition [1] -2.33% | growth inhibition [2] 2.71% | viability increase [3] -1.28% | viability [4] 100% | viability [5] 102% | inhibition [6] 1.06% | RAM network inhibition [7] 4.32%

O=C(COc1ccccc1)Nc1nnc(-c2ccc(Cl)s2)o1
inactive: growth inhibition [1] -2.75% | growth inhibition [2] 8.75% | viability increase [3] -1.36% | viability [4] 109% | viability [5] 100% | inhibition [6] 2.67% | RAM network inhibition [7] 1.52%

COc1ccc(-c2nnc(SCC(=O)NC3CCCCC3)o2)cc1OC
inactive: growth inhibition [1] -3.22% | growth inhibition [2] 1.43% | viability increase [3] -2.07% | viability [4] 98.5% | viability [5] 98.4% | inhibition [6] 1.34% | RAM network inhibition [7] 2.65%

CC1(C)CC(=O)c2c(Cc3ccccc3)n[nH]c2C1
inactive: growth inhibition [1] 0.375% | growth inhibition [2] -8.27% | viability increase [3] -1.7% | viability [4] 98.3% | viability [5] 90.5% | inhibition [6] 2.2% | RAM network inhibition [7] -0.11%

CCCS(=O)(=O)c1nc(S(=O)(=O)c2ccc(C)cc2)c(N2CCCC2)s1
inactive: growth inhibition [1] -0.655% | growth inhibition [2] 9.56% | viability increase [3] -2.03% | viability [4] 103% | viability [5] 96.3% | inhibition [6] 4.48% | RAM network inhibition [7] 10.2%

Cc1cc2nsnc2c(S(=O)(=O)NCC(=O)O)c1C
inactive: growth inhibition [1] -7.75% | growth inhibition [2] -1.79% | viability increase [3] 1.73% | viability [4] 100% | viability [5] 102% | inhibition [6] 2.25% | RAM network inhibition [7] 0.2%

O=C(O)COc1ccc2c(c1)OCCO2
inactive: growth inhibition [1] -7.81% | growth inhibition [2] -2.33% | viability increase [3] 0.55% | viability [4] 99.2% | viability [5] 107% | inhibition [6] 1.04% | RAM network inhibition [7] -0.47%

Nc1ccc(OCc2ccccc2)cc1
inactive: growth inhibition [1] -14.4% | growth inhibition [2] -9.93% | viability increase [3] -4.17% | viability [4] 98.7% | viability [5] 89.4% | inhibition [6] 1.9% | RAM network inhibition [7] 5.27%

Cc1ccc(-c2nc(NC(=O)CSc3nnc4scc(-c5ccccc5)n34)ns2)cc1
inactive: growth inhibition [1] 0.135% | growth inhibition [2] 0.99% | viability increase [3] 1.17% | viability [4] 74% | viability [5] 66.8% | inhibition [6] 2.42% | RAM network inhibition [7] 5.6%
